Laboratory results: ChEMBL document CHEMBL3393033, “6-(Azaindol-2-yl)pyridine-3-sulfonamides as potent and selective inhibitors targeting hepatitis C virus NS4B” (Bioorg Med Chem Lett, 2015)
Calls of active or inactive are those of the source. The calls are words filed in the database; no cut-off is given here.

Tests used:
[1] = Toxicity in human HuH7 cells infected with genotype 1b Hepatitis C virus bicistronic replicon Con1 assessed as reduction in GAPDH RNA after 3 days by RT-PCR analysis; format: cell-based, Huh-7
Procedure, shortened: (§1)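 Huh7 cells carrying a genotype 1b (Con1) bicistronic HCV replicon seeded at 5000 cells/well. Compound added at a final DMSO concentration of 0.5%, then incubated at 37°C for 3 days. Replicon RNA, and GAPDH RNA as the endogenous selectivity control, quantified by real-time RT-PCR. Values are the average of at least two independent determinations.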

Hepatitis C virus [2] = assay: Antiviral activity against genotype 1b Hepatitis C virus bicistronic replicon Con1 infected in human HuH7 cells after 3 days by RT-PCR analysis; format: functional, cell-based, Hepacivirus hominis; conditions: genotype 1b Con1, Huh-7, 72 h; procedure, shortened: as §1
[3] = Ratio of plasma concentration in po dosed monkey at 8 hrs to EC50 for genotype 1b Hepatitis C virus bicistronic replicon Con1 infected in human Huh7 cells; format: ADME, organism-based, Huh-7; conditions: in vivo
Procedure, shortened: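 Monkeys: male cynomolgus (n = 2) dosed orally at 3 mg/kg as a suspension in 0.4% hydroxypropyl methylcellulose. Plasma level at 8 h post-dose was measured by LC-MS/MS and expressed relative to the replicon 1b EC₅₀.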

[4] = Ratio of plasma concentration in Sprague-Dawley rat at 10 mg/kg, po administered as single dose after 6 hrs to EC50 for genotype 1b Hepatitis C virus bicistronic replicon Con1 infected in human HuH7 cells; format: ADME, organism-based, Huh-7; set-up: dose 10 mg/kg, route oral; conditions: in vivo
Procedure, shortened: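 Male Sprague Dawley rats (n = 2) received a single 10 mg/kg oral dose in 0.4% hydroxypropyl methylcellulose suspension. Plasma concentration at 6 h post-dose was measured by LC-MS/MS and divided by the Con1 1b replicon EC₅₀ from the Huh7 RT-PCR assay.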

[5] = Ratio of plasma concentration in po dosed dog at 8 hrs to EC50 for genotype 1b Hepatitis C virus bicistronic replicon Con1 infected in human Huh7 cells; format: ADME, organism-based, Huh-7; conditions: in vivo
Procedure, shortened: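 Dogs: male beagles (n = 2) dosed orally at 2 mg/kg as a suspension in 0.4% hydroxypropyl methylcellulose. Plasma concentration at 8 h post-dose was measured by LC-MS/MS and divided by the replicon 1b EC₅₀.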

[6] = Ratio of drug level in liver to plasma Sprague-Dawley rat plasma at 10 mg/kg, po administered as single dose by LC-MS/MS analysis; format: ADME, organism-based; set-up: dose 10 mg/kg, route oral
Procedure, shortened: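 Male Sprague Dawley rats (n = 2) received 10 mg/kg orally as a suspension in 0.4% hydroxypropyl methylcellulose, after lyophilization from acetonitrile/water (1:1). Liver and plasma concentrations were measured at 6 h post-dose by LC-MS/MS and expressed as a liver/plasma ratio.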

[7] = AUC (0 to 6 hrs) in Sprague-Dawley rat plasma at 10 mg/kg, po administered as single dose by LC-MS/MS analysis; format: ADME, organism-based; set-up: time < 6 hr, dose 10 mg/kg, route oral
Procedure, shortened: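 Male Sprague Dawley rats (n = 2) were dosed once orally at 10 mg/kg. Compound was lyophilized from acetonitrile/water (1:1) and given as a suspension in 0.4% hydroxypropyl methylcellulose. Plasma was sampled at 30 min and at 1, 2, 3, 4 and 6 h post-dose for LC-MS/MS. AUC is over 0–6 h.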

[8] = AUC (0 to 24 hrs) in monkey at 3 mg/kg, po by LC-MS/MS analysis; conditions: cynomolgus monkey, plasma
[9] = AUC (0 to 24 hrs) in dog plasma at 2 mg/kg, po by LC-MS/MS analysis; format: ADME, organism-based, Canis lupus familiaris; set-up: time < 24 hr, dose 2 mg/kg, route oral
Procedure, shortened: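 Male beagle dogs (n = 2) were dosed orally at 2 mg/kg. Compound was lyophilized from acetonitrile/water (1:1) and given as a suspension in 0.4% hydroxypropyl methylcellulose. Plasma was collected at 30 min and at 1, 2, 4, 8 and 24 h for LC-MS/MS.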

Hepatitis C virus [10] = assay: Antiviral activity against HCV genotype 1b Con1 replicon cells expressing NS4B V105M mutant grown under serial passage in presence of 1x to 30x EC90 level of compound assessed as reduction in replicon RNA levels relative to wild type HCV genotype 1b Con1; format: functional, Hepacivirus hominis
Hepacivirus hominis [11] = assay: Inhibition of Hepatitis C virus NS5B polymerase up to 10000 nM
Hepatitis C virus [12] = assay: Antiviral activity against HCV genotype 1b Con1 replicon cells expressing NS4B F98C mutant grown under serial passage in presence of 1x to 30x EC90 level of compound assessed as reduction in replicon RNA levels relative to wild type HCV genotype 1b Con1; format: functional, Hepacivirus hominis
Hepacivirus hominis [13] = assay: Inhibition of Hepatitis C virus NS3 protease up to 10000 nM

SMILES | IC50 at 3 days [1] | EC50 (Hepatitis C virus [2]) | Ratio [4] | Kp [6] | AUC(0-t) at 6 h [7] | further results
CCCOc1cnc2c(c1)c(C#N)c(-c1ccc(S(=O)(=O)N[C@@H](C)C(F)(F)F)cn1)n2C1CCC1 | > 10000 nM | 2150 nM |  |  |  | 
CCOc1cnc2c(c1)c(C#N)c(-c1ccc(S(=O)(=O)N[C@@H](C)C(F)(F)F)cn1)n2C1CCC1 | > 10000 nM | 200 nM |  |  |  | 
C[C@H](NS(=O)(=O)c1ccc(-c2c(C#N)c3cc(Cl)ncc3n2C2CCC2)nc1)C(F)(F)F | > 10000 nM | 530 nM |  |  |  | 
C[C@H](NS(=O)(=O)c1ccc(-c2c(C#N)c3cc(Cl)cnc3n2C2CCCC2)nc1)C(F)(F)F | > 10000 nM | 27 nM | 40 | 19 | 6.84 µM·h | Ratio [3]: 0.3; Ratio [5]: 2; AUC(0-t) at 24 h [8]: 0.29 µM·h; AUC(0-t) at 24 h [9]: 2.07 µM·h
COc1ncc2c(C#N)c(-c3ccc(S(=O)(=O)N[C@@H](C)C(F)(F)F)cn3)n(C3CCC3)c2n1 | > 10000 nM | 240 nM |  |  |  | 
Cc1cnc2c(c1)c(C#N)c(-c1ccc(S(=O)(=O)N[C@@H](C)C(F)(F)F)cn1)n2C1CCC1 | > 10000 nM | 13 nM | 55 | 9 | 6.92 µM·h | Ratio [3]: 1; Ratio [5]: 14; AUC(0-t) at 24 h [8]: 0.641 µM·h; AUC(0-t) at 24 h [9]: 5.67 µM·h
Cc1cnc2c(c1)c(C#N)c(-c1ncc(S(=O)(=O)N[C@@H](C)C(F)(F)F)cn1)n2C1CCC1 | > 10000 nM | 160 nM |  |  |  | 
COc1cnc2c(c1)c(C#N)c(-c1ccc(S(=O)(=O)N[C@@H](C)C(F)(F)F)cn1)n2C1CCC1 | > 9000 nM | 27 nM | 30 | 14 | 7.61 µM·h | Ratio [3]: 4; Ratio [5]: 6; fold change (FC) (Hepatitis C virus [10]): 17; inhibition (Hepacivirus hominis [11]): inactive; fold change (FC) (Hepatitis C virus [12]): 25; AUC(0-t) at 24 h [8]: 2.28 µM·h; inhibition (Hepacivirus hominis [13]): inactive; AUC(0-t) at 24 h [9]: 4.18 µM·h
C[C@H](NS(=O)(=O)c1ccc(-c2c(C#N)c3cc(Cl)cnc3n2C2CCC2)nc1)C(F)(F)F | > 10000 nM | 17 nM | 22 | 23 | 2.39 µM·h | Ratio [3]: 2; Ratio [5]: 12; AUC(0-t) at 24 h [8]: 1.03 µM·h; AUC(0-t) at 24 h [9]: 4.08 µM·h
C[C@H](NS(=O)(=O)c1ccc(-c2c(C#N)c3cc(C(F)(F)F)cnc3n2C2CCC2)nc1)C(F)(F)F | > 10000 nM | 2 nM | 503 | 44 | 5.83 µM·h | Ratio [3]: 105; Ratio [5]: 125; AUC(0-t) at 24 h [8]: 5.44 µM·h; AUC(0-t) at 24 h [9]: 8.16 µM·h
Cc1cnc2c(C#N)c(-c3ccc(S(=O)(=O)N[C@@H](C)C(F)(F)F)cn3)n(C3CCC3)c2c1 | > 10000 nM | 119 nM |  |  |  | 
Cc1cc2c(C#N)c(-c3ccc(S(=O)(=O)N[C@@H](C)C(F)(F)F)cn3)n(C3CCC3)c2cn1 | > 10000 nM | 1400 nM |  |  |  | 
C[C@H](NS(=O)(=O)c1ccc(-c2c(C#N)c3ncc(Cl)cc3n2C2CCC2)nc1)C(F)(F)F | 2500 nM | 94 nM |  |  |  | 
CCc1cnc2c(c1)c(C#N)c(-c1ccc(S(=O)(=O)N[C@@H](C)C(F)(F)F)cn1)n2C1CCC1 | > 5160 nM | 15 nM | 27 | 13 | 2.63 µM·h | 
COc1cnc2c(c1)c(C#N)c(-c1ccc(S(=O)(=O)N[C@@H](C)C(F)(F)F)cn1)n2CC1CC1 | 7900 nM | 300 nM |  |  |  | 
C[C@H](NS(=O)(=O)c1ccc(-c2c(C#N)c3cc(Cl)cnc3n2CC2CC2)nc1)C(F)(F)F | > 10000 nM | 39 nM |  |  |  | 
CC(C)Oc1cnc2c(c1)c(C#N)c(-c1ccc(S(=O)(=O)N[C@@H](C)C(F)(F)F)cn1)n2C1CCC1 | > 10000 nM | 7600 nM |  |  |  | 
Cc1cnc2c(c1)c(C#N)c(-c1ccc(S(=O)(=O)N[C@@H](C)C(F)(F)F)cc1)n2C1CCC1 | > 10000 nM | 87 nM |  |  |  | 
Cc1cc2c(cn1)c(C#N)c(-c1ccc(S(=O)(=O)N[C@@H](C)C(F)(F)F)cn1)n2C1CCC1 | > 10000 nM | 230 nM |  |  |  | 
C[C@H](NS(=O)(=O)c1ccc(-c2c(C#N)c3cc(C4CC4)cnc3n2C2CCC2)nc1)C(F)(F)F | > 10000 nM | 40 nM | 32 | 11 | 10.2 µM·h | 
C[C@H](NS(=O)(=O)c1ccc(-c2c(C#N)c3ccc(Cl)nc3n2C2CCC2)nc1)C(F)(F)F | 6300 nM | 700 nM |  |  |  | 
COc1cnc2c(c1)c(C#N)c(-c1ccc(S(=O)(=O)N[C@@H](C)C(F)(F)F)cn1)n2C1CCCC1 | > 10000 nM | 150 nM |  |  |  | 
COc1ccc2c(C#N)c(-c3ccc(S(=O)(=O)N[C@@H](C)C(F)(F)F)cn3)n(C3CCC3)c2n1 | 9700 nM | 960 nM |  |  |  | 
C[C@H](NS(=O)(=O)c1ccc(-c2c(C#N)c3cccnc3n2C2CCC2)nc1)C(F)(F)F | > 10000 nM | 217 nM |  |  |  | 
Cc1ccc2c(C#N)c(-c3ccc(S(=O)(=O)N[C@@H](C)C(F)(F)F)cn3)n(C3CCC3)c2n1 | > 10000 nM | 87 nM |  |  |  | 
C[C@H](NS(=O)(=O)c1ccc(-c2c(C#N)c3cnc(Cl)cc3n2C2CCC2)nc1)C(F)(F)F | 1310 nM | 260 nM |  |  |  | 
C[C@H](NS(=O)(=O)c1ccc(-c2c(C#N)c3cnc(OC(F)F)nc3n2C2CCC2)nc1)C(F)(F)F | > 10000 nM | 970 nM |  |  |  | 
C[C@H](NS(=O)(=O)c1ccc(-c2c(C#N)c3cc(F)cnc3n2C2CCC2)nc1)C(F)(F)F | > 10000 nM | 46 nM | 23 | 6 | 8.78 µM·h | 
C[C@H](NS(=O)(=O)c1ccc(-c2c(C#N)c3cc(OC(F)F)cnc3n2C2CCC2)nc1)C(F)(F)F | > 10000 nM | 50 nM | 36 | 7 | 9.37 µM·h | 
